Results taken from ChEMBL document CHEMBL1124794, “Synthesis, chemistry, and antineoplastic activity of alpha-halopyridinium salts: potential pyridone prodrugs of acylated vinylogous carbinolamine tumor inhibitors” (J Med Chem, 1990).
Values joined by “and” are separate entries in the source; they are usually repeats but may differ in a detail not shown here. Equal values may be shown once.

Legend:
[1] = system: L1210; assay: In vivo activity against murine L1210 tumor system at the dose of 166.7 mg/kg, activity expressed as %T/C.; format: functional, Mus musculus
Outline: (§1)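 L1210 lymphocytic leukemia: ascitic fluid with ca. 10^6 cells injected ip into CD2F1 mice. Dosing started 24 h after inoculation and was repeated daily for five doses in total, from solutions or suspensions made fresh each day. Toxicity day survivors were scored on day 5. Body weight difference is day 5 minus day 1. %T/C is based on median survival time versus controls.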

[2] = Half life at the concentration of 0.025 M.; format: ADME
[3] = Effect of phosphate buffer on carbamate hydrolysis in acetonitrile-water at the concentration of 0.025 M on pH 3.0, 25 degree C.; format: ADME; settings: in the assay text read “citrate buffer” for “phosphate buffer”
Outline: (§2)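 Bis-carbamate in acetonitrile–water (1:1), 25 ± 0.1 °C. Citrate buffer at pH 3.0 or phosphate buffer at pH 7.4, at 0.01, 0.025 or 0.05 M, ionic strength 0.136 (KCl). Kinetics followed by HPLC as the decrease in bis-carbamate peak area. The regression slope of ln(area0/areat) vs time gave pseudo-first-order kobs. Duplicates averaged.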

[4] = Effect of pH on carbamate hydrolysis in 0.05 M buffer concentration at the pH 10.0, 25 degree C.; format: ADME
Outline: (§3)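 Bis-carbamate in acetonitrile–water (1:1; buffer added to a 0.5 mg/mL acetonitrile solution), 0.05 M buffer, ionic strength 0.136 (KCl), 25 ± 0.1 °C. Buffers: phosphate pH 2.0; citrate pH 3.0–3.5; succinate pH 4.0; acetate pH 5.0; phosphate pH 6.0–8.0; borate pH 9.0; carbonate pH 10.0. HPLC bis-carbamate peak-area loss, ln(area0/areat) vs time slope = kobs. Duplicates averaged.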

[5] = In vivo activity against murine M5076 tumor system at the dose of 166.7 mg/kg, activity expressed as TDS; 4/10; format: functional, Mus musculus
Outline: (§4)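 M5076: ascitic fluid with ca. 10^6 cells inoculated ip into CD2F1 mice. Dosing started 24 h after inoculation and was then given every 4 days for four doses in total, from solutions or suspensions made fresh each day. Toxicity day survivors were scored on day 5. Body weight difference is day 14 minus day 1. %T/C is based on median survival time versus controls.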

[6] = system: P388; assay: In vivo activity against P388 Lymphocytic Leukemia in CD2F1 mice at the dose of 200 mg/kg, activity expressed as TDS; 6/6; format: functional, Mus musculus
Outline: (§5)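 CD2F1 mice were inoculated with ascitic fluid holding ca. 10^6 P388 cells. Drug was given daily from 24 h after inoculation, from solutions or suspensions made fresh each day, some as a saline suspension. TDS is survivors/initial animals on day 5. BWD is body weight on day 5 minus day 1. %T/C compares median survival of treated and control mice.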

[7] = In vivo activity against murine M5076 tumor system at the dose of 100 mg/kg, activity expressed as KE; format: functional, Mus musculus; outline: as §4
[8] = Half life at the pH 2.0; format: ADME; settings: buffer; outline: as §3
[9] = system: P388; assay: In vivo activity against P388 Lymphocytic Leukemia in CD2F1 mice at the dose of 50 mg/kg, activity expressed as body weight difference; T-C; format: functional, Mus musculus; outline: as §5
[10] = Effect of phosphate buffer on carbamate hydrolysis in acetonitrile-water at the concentration of 0.01 M on pH 7.4, 25 degree C.; format: ADME; outline: as §2
[11] = system: L1210; assay: In vivo activity against murine L1210 tumor system at the dose of 166.7 mg/kg, activity expressed as TDS; 5/6; format: functional, Mus musculus; outline: as §1
[12] = In vivo activity against murine M5076 tumor system at the dose of 60 mg/kg, activity expressed as TDS; 10/10; format: functional, Mus musculus
[13] = In vivo activity against murine M5076 tumor system at the dose of 100 mg/kg, activity expressed as %T/C; 10/10.; format: functional, Mus musculus; outline: as §4
[14] = In vivo activity against murine M5076 tumor system at the dose of 166.7 mg/kg, activity expressed as body weight difference; T-C; format: functional, Mus musculus; outline: as §4
[15] = Effect of phosphate buffer on carbamate hydrolysis in acetonitrile-water at the concentration of 0.025 M on pH 7.4, 25 degree C.; format: ADME; outline: as §2
[16] = system: L1210; assay: In vivo activity against murine L1210 tumor system at the dose of 21.6 mg/kg, activity expressed as TDS; 6/6; format: functional, Mus musculus; outline: as §1
[17] = system: L1210; assay: In vivo activity against murine L1210 tumor system at the dose of 60 mg/kg, activity expressed as KE; format: functional, Mus musculus; outline: as §1
[18] = system: P388; assay: In vivo activity against P388 Lymphocytic Leukemia in CD2F1 mice at the dose of 25 mg/kg, activity expressed as KE; format: functional, Mus musculus
[19] = Half life at the pH 4.0; format: ADME; settings: buffer; outline: as §3
[20] = system: L1210; assay: In vivo activity against murine L1210 tumor system at the dose of 21.6 mg/kg, activity expressed as body weight difference; T-C; format: functional, Mus musculus; outline: as §1
[21] = Half life at the ionic strength 1.0 M NaCl; format: ADME
Outline: (§6)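 Pyridinium salt in 0.02 M phosphate buffer, pH 7.4, 25 °C, with NaCl varied 0.10–1.0 M. Loss of the pyridinium chromophore's UV absorbance maximum (conversion to pyridone) followed over time. Pseudo-first-order kobs and half-life derived from that decay.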

[22] = Effect of Ionic strength (0.50 M NaCl)on the hydrolysis of pyridinium Moity in 0.02 M buffer concentration, pH 7.4,25 degree C; format: ADME; outline: as §6
[23] = Half life at the buffer concentration of 0.10 M.; format: ADME
Outline: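 α-Fluoropyridinium hydrolysis to pyridone in phosphate buffer at 0.02, 0.05 or 0.10 M, pH 6.5 or 8.0, ionic strength […] °C. Pyridinium UV absorbance maximum followed with time to give pseudo-first-order kobs and half-life.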

[24] = In vivo activity against murine M5076 tumor system at the dose of 100 mg/kg, activity expressed as TDS; 6/10; format: functional, Mus musculus; outline: as §4
[25] = Half life at the concentration of 0.05 M.
[26] = Effect of pH on the hydrolysis of pyridinium Moity in 0.05 M buffer concentration at the pH 8.0; format: ADME
Outline: (§7)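 Pyridinium salt in 0.05 M phosphate buffer, pH 6.0–8.0 (set by pH meter), ionic strength 0.25 M, 25 °C. Decrease in the pyridinium UV absorbance maximum followed over time to give pseudo-first-order kobs and half-life.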

[27] = Effect of pH on the hydrolysis of pyridinium Moity in 0.05 M buffer concentration at the pH 7.4; format: ADME; outline: as §7
[28] = system: L1210; assay: In vivo activity against murine L1210 tumor system at the dose of 25 mg/kg, activity expressed as body weight difference; format: functional, Mus musculus; outline: as §1
[29] = system: MX1; assay: In vivo activity against murine MX-1 tumor system at the dose of 75 mg/kg, activity expressed as TDS; 4/6; format: functional, Mus musculus
[30] = system: L1210; assay: In vivo activity against murine L1210 tumor system at the dose of 50 mg/kg, activity expressed as %T/C.; format: functional, Mus musculus; outline: as §1
[31] = system: P388; assay: In vivo activity against P388 Lymphocytic Leukemia in CD2F1 mice at the dose of 50 mg/kg, activity expressed as body weight difference; format: functional, Mus musculus; outline: as §5
[32] = system: P388; assay: In vivo activity against P388 Lymphocytic Leukemia in CD2F1 mice at the dose of mg/kg, activity expressed as KE; format: functional, Mus musculus

SMILES: CC(C)NC(=O)OCc1c(COC(=O)NC(C)C)c(-c2ccn(C)c(=O)c2)n2c1CCC2
- T/C [1]: 110%
- half-life [2]: 20.3 min
- K obs [3]: 0.0342 min⁻¹
- K obs [4]: 0.0133 min⁻¹
- TDS [5]: 4
- TDS [6]: 6
- KE [7]: -1.49
- half-life [8]: 2.11 min
- BWD [9]: -0.6 g
- K obs [10]: 0.0133 min⁻¹
- TDS [11]: 5
- TDS [12]: 10
- TDS [13]: 10
- BWD [14]: -5.8 g
- K obs [15]: 0.0134 min⁻¹
- TDS [16]: 6
- KE [17]: -0.5
- KE [18]: -0.5
- half-life [19]: 46.7 min
- BWD [20]: -0.3 g

SMILES: CC(C)NC(=O)OCc1c(COC(=O)NC(C)C)c(-c2cc[n+](C)c(F)c2)n2c1CCC2.[I-]
- half-life [21]: 99.1 min
- K obs [22]: 0.011 min⁻¹
- T1/2 [23]: 50.3 min and 19.25 min
- TDS [24]: 6
- T1/2 [25]: 96.2 min
- K obs [26]: 0.052 min⁻¹
- K obs [27]: 0.0337 min⁻¹
- BWD [28]: 0.6 g
- TDS [29]: 4
- T/C [30]: 118%
- BWD [31]: -0.8 g
- KE [32]: 1.25
